Measurements: PubChem BioAssay AID624306 (The Scripps Research Institute Molecular Screening Center, 2012)
Activity calls are given as the source filed them.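 How the source made its calls: active means inhibition of insulin-degrading enzyme persists after dilution, judged irreversible; inactive means inhibition lost or reduced after dilution, judged reversible.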

Target: Insulin-degrading enzyme (Homo sapiens) (UniProt P14735)
Experiment: reversibility of cysteine-free IDE inhibition, late-stage follow-up, mechanism study for IDE inhibitor project, biochemical, cysteine-free mutant, FRET1 fluorogenic peptide (AID 624306)
Details: recombinant cysteine-free IDE, FRET1 fluorescence
How it was run: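 System: Mutant insulin-degrading enzyme (IDE) | Input: Mutant IDE at 1 nM in the well | Also added: Substrate 1 µM | Dosing: Top compound dose 100 µM | Times: Kinetic reads every 2 min over 2 h, room temperature | Technique: Fluorescence at 335/385 nm | Controls: Vehicle (high) and no-enzyme (low) wells | Replication: Triplicate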

Chain of Insulin-degrading enzyme (Homo sapiens) (P14735 whole entry, looked up): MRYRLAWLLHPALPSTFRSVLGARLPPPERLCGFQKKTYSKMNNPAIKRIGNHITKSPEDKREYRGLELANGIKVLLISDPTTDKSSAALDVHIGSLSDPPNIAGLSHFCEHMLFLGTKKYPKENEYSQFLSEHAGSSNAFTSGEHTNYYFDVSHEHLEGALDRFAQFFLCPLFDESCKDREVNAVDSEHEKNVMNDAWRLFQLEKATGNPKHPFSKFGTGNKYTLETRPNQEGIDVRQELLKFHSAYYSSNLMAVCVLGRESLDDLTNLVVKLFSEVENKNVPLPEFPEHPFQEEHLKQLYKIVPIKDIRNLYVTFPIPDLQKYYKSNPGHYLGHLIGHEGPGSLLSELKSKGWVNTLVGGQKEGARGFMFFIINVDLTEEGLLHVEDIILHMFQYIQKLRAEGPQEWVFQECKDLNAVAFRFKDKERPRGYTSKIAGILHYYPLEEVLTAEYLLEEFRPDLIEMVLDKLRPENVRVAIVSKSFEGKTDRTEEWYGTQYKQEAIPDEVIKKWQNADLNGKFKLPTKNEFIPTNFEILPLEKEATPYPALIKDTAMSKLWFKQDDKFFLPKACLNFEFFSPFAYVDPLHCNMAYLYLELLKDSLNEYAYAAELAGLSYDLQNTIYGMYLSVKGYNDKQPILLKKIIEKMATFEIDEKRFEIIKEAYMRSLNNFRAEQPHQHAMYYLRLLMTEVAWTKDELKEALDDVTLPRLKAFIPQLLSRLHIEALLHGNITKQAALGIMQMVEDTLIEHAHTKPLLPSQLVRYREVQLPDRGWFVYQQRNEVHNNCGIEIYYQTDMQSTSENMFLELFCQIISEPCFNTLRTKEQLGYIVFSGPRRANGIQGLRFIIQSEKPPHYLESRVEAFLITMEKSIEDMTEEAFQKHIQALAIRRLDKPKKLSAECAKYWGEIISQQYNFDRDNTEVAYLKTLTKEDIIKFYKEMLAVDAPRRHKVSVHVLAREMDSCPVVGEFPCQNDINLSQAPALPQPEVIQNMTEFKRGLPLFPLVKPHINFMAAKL

Compound	outcome
Cc1c(CCC(=O)NCCCn2ccnc2)c(=O)oc2cc3oc4c(c3cc12)CCCC4	inactive
Cc1cccc(-c2nnc(SCc3nc4ccccc4[nH]3)n2Cc2ccco2)c1	inactive
O=C(Nc1cccc(C(F)(F)F)c1)c1csc(-c2ccncc2)n1	inactive
COc1ccc(C(=O)N2CCN(C(=O)C3COc4ccccc4O3)CC2)cc1OC (stereo not given)	inactive
COc1cccc(-c2nnc(SCc3nc4ccccc4[nH]3)n2Cc2ccco2)c1	inactive

The next lines start with the values.

outcome	Compound
inactive	Cn1c(=O)c(C(=O)CN2CCCc3ccccc32)c(N)n(Cc2ccccc2)c1=O
inactive	Clc1cccc(-c2nnc(SCc3nc4ccccc4[nH]3)n2Cc2ccco2)c1
active	O=c1c2ccccc2sn1-c1cc(S(=O)(=O)N2CCOCC2)ccc1N1CCOCC1
active	O=C(O)c1ccccc1NS(=O)(=O)c1cccc(-n2sc3ccccc3c2=O)c1
inactive	COc1cc(/C=C2\SC(=S)N(NC(C)=O)C2=O)ccc1OC(=O)c1ccco1
